From ChEMBL document CHEMBL4513216, “Probing the Open Global Health Chemical Diversity Library for Multistage-Active Starting Points for Next-Generation Antimalarials” (ACS Infect Dis, 2020)

Experiment: Toxicity liver stage against HepG2, at 10uM
Type: cell-based
Parameters: test concentration 10 uM, cell line HepG2-A16-CD81EGFP
Conditions: human, HepG2-A16-CD81EGFP cells; read-out: INHIBITION
Summary of the method: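 Uninfected HepG2-A16-CD81EGFP cells, 3 × 10^3 per well, 1536-well, plated on prespotted compound at 10 μM final, parasite-free screening media added to match infected plates; puromycin 10 μM positive, DMSO 0.5% negative; run in parallel with 48 h PbLuc assay at 37 °C, 5% CO2; viability by CellTiter-Glo luminescence, normalized to controls.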

| SMILES | cytotoxicity at 10 µM [%] |
| --- | --- |
| CCSc1nnc(N(CCC#N)CCC#N)s1 | 4.91 |
| O=C(c1sccc1-n1cnnn1)N1CCC(Cc2ccccc2)CC1 | 9.49 |
| CCOc1ccccc1-c1noc(CN(C)Cc2cnn(C)c2)n1 | -6.98 |
| CN1CCN2C(=O)N(c3ccccc3)C[C@H]2C1 | 3.7 |
| CCCc1cc(=O)[nH]c2nnc(SCC(C)=O)n12 | 7.29 |
| Cc1ccccc1CSc1nc(=O)n(CCO)c2c1CCC2 | 20.6 |
| CO[C@@H]1CC[C@H]2[C@H]1OCCN2C(=O)c1ccco1 | -148 |
| CCCOc1ccc(C(=O)Oc2cc(=O)n3cccc(C)c3n2)cc1 | 5.17 |
| COc1cccc(CNC(=O)c2cccnc2N)c1 | 20.1 |
| COc1ccc(C2CC(=O)Oc3cc(C)[nH]c(=O)c32)cc1 (configuration not stated) | -3.16 |
| O=S(=O)(NC1=NCN(CCc2cccs2)CN1)c1ccc(F)cc1 | -1.01 |
| Cc1cccc(CN2C[C@@H]3CN(C(=O)NC(C)C)C[C@@H]3C2=O)c1 | -12.9 |
| O=C1COC2(CCN(Cc3ccccn3)CC2)CN1CC1CC1 | 13.9 |
| Cc1c2ncn(CC(=O)N(C)C)c(=O)c2nn1C | -2.56 |
| CCCn1cc(C(=O)n2nc(C)cc2C)c(S(=O)(=O)N2CCSCC2)n1 | -10.1 |
| Cc1cccc2c1cnn2CCCNC(=O)C(C)C | -2.12 |
| CCN(CC)c1nc(O)cc(C(C)n2ncc3ccccc3c2=O)n1 (configuration not stated) | 2.47 |
| CCOCC(=O)N1CCC(c2cc3ncccc3c(O)n2)CC1 | -30.1 |
| CC1(C2CCN(CC(N)=O)CC2)CN(Cc2ccccc2)C(=O)CO1 (configuration not stated) | -19.9 |
| Cc1ccccc1CC(=O)N1CC[C@@](O)(CNS(C)(=O)=O)[C@H](O)C1 | -25.6 |
| COCC(=O)N1CCCC1c1nc(O)cc(C(C)C)n1 (configuration not stated) | -15.5 |

| SMILES | cytotoxicity at 10 µM [%] |
| --- | --- |
| Cc1cc(-c2cnc(N3CCNC(=O)C3)nc2-c2sccc2C)on1 | -12 |
| CC(=O)Nc1nc(C2CCN(C(=O)Cc3ccccc3)CC2)cs1 | -11.8 |
| Cc1cc(CN2CCOC(C)(C(=O)N3CCOCC3)C2)no1 (configuration not stated) | -24.2 |
| COCCC(=O)N1CCC(c2cc(O)n(C)n2)C1 (configuration not stated) | -23.1 |
| O=C1NCCN1C1CCN(CC(O)c2ccccc2F)CC1 (configuration not stated) | -0.535 |
| CN(C)Cc1ccnc(NS(=O)(=O)CCc2ccccc2)c1 | -3.09 |
| Cc1ccc(CNCCC(O)(c2nccn2C)C(F)(F)F)o1 (configuration not stated) | 1.18 |
| CC(C)N(C)CCCNC(=O)c1cnn(C(C)C)c1C(F)(F)F | 5.31 |
| CN(c1nc(Cn2cc(Br)ccc2=O)cs1)C1CC1 | 8.34 |
| CS(=O)(=O)NCCCNC(=O)c1cnc(-c2ccsc2)s1 | -13.7 |
| CN1CCN(C(=O)C2(S(C)(=O)=O)CCCC2)Cc2ccccc21 | -4.96 |
| Cc1noc(C)c1C(C)NC(=O)N1CCC(NC(=O)c2ccsc2)CC1 (configuration not stated) | 7.07 |
| CCN1CC(COC(=O)c2ccc(Br)cc2F)CC1=O (configuration not stated) | -2.45 |
| CN1CCOC(CNC(=O)C2(c3cccc(Cl)c3)CC2)C1 (configuration not stated) | -3.03 |
| O=C(NCCNc1cnccn1)N1CC=C(c2ccccc2)CC1 | 6.39 |
| Cc1cccc(CS(=O)(=O)c2nnc(N3CCOCC3)s2)c1 | -3.48 |
| Cc1cccc(NC(=O)[C@@H]2CCCN2Cc2ccccc2C#N)n1 | -4.11 |
| O=C(NCCNS(=O)(=O)c1ccc(C(F)(F)F)cc1)c1ccoc1 | -1.36 |
| NC(=O)COc1ccc(CNCc2ccc(Cl)c(F)c2)cc1 | -3.64 |
| Cc1cc(C)n(Cc2cccc(C(=O)NCCSCC(C)(C)O)c2)n1 | -6.93 |
| COCCN(C(=O)c1ccn(-c2ccc(OC)cc2)n1)C(C)C(N)=O (configuration not stated) | 0.337 |

| SMILES | cytotoxicity at 10 µM [%] |
| --- | --- |
| Cc1cc(C)c(CNC(=O)NCC2Cc3ccccc32)c(=O)[nH]1 (configuration not stated) | -3.78 |
| CCOCC(=O)NS(=O)(=O)c1ccc(F)cc1C(F)(F)F | 3.25 |
| CC(CNC(=O)c1ccon1)Oc1cccc(Br)c1 (configuration not stated) | -1.52 |
| CC(Cn1cccn1)NC(=O)N1CCC(NS(C)(=O)=O)CC1 (configuration not stated) | -0.508 |
| O=C1CC(N(C(=O)COc2ccc(F)cc2F)C2CC2)C(=O)N1 (configuration not stated) | -3.59 |
| Cc1csc(CNc2cnn(C(C)C)c2)n1 | 9.45 |
| Cc1cc(C)cc(C(=O)N2CCCN(CC(N)=O)CC2)c1 | -5.65 |
| Cc1cnn(CC(C)NCCc2cccs2)c1 (configuration not stated) | -1.52 |
| CC(C)OCCOCc1cccc(NC(=O)NCc2ccccn2)c1 | -2.35 |
| COc1ccc(-c2nc(CN3CC(n4nc(C)cc4C)C3)no2)cc1 | -3.88 |
| CCN(CC)c1ccc(NS(=O)(=O)c2cnn(C)c2)cn1 | -7.12 |
| Cc1noc(C)c1CCCNc1cnccn1 | 10.2 |
| CCn1ncnc1C(C)NC(=O)CC1CCN(C(C)C)CC1 (configuration not stated) | -133 |
| O=C1CC(NCc2ccc(OC(F)F)cc2)CN1Cc1cccc(F)c1 (configuration not stated) | -5.29 |
| CCCn1ccnc1CN1CCCC(CC)(CO)C1 (configuration not stated) | 3.44 |
| COCCN(C)C[C@@H]1CN(C(=O)c2ccc(OC)c(F)c2)C[C@@H]1CO | 2.87 |
| CCCn1ccnc1CN1CCCC(O)(CN(C)C)CC1 (configuration not stated) | 1.33 |
| OCCc1ncnn1Cc1cccc(Cl)c1 | 18.2 |
| COc1cccc(F)c1C(=O)N1C[C@@H](CN(C)CCO)[C@@H](CO)C1 | -5.88 |
| O=S1(=O)C[C@@H]2[C@H](C1)N(Cc1ncc[nH]1)CCN2CC1CC1 | -7.18 |
| CCCS(=O)(=O)N1CCN(c2cc(-n3nc(C)cc3C)nc(C)n2)CC1 | -13.7 |

| SMILES | cytotoxicity at 10 µM [%] |
| --- | --- |
| CN(Cc1cccc(OC(F)F)c1)Cc1nc2c(cnn2C)c(=O)[nH]1 | -0.438 |
| Cc1noc(Cl)c1CCC(=O)N1CCN(c2cnccn2)CC1 | -3.5 |
| CC1CCCCN1CCNC(=O)c1scnc1Cl (configuration not stated) | -6.27 |
| CC(=O)Nc1nc(C(=O)N2CCCC(n3ccnc3C)C2)cs1 (configuration not stated) | -9.78 |
| Cc1ncc(C(=O)NCCNC(=O)c2ccccc2)s1 | -3.67 |
| O=C(c1cc2c(s1)CCCC2)N1CCCC1Cn1cccn1 (configuration not stated) | -11.9 |
| Cc1cc(C(=O)O)cc(S(=O)(=O)Nc2ccc3c(c2)OCCO3)c1C | -3.95 |
| Cc1ccc(N2CCCC(NCc3cnc(C)s3)C2)nn1 (configuration not stated) | -0.755 |
| COc1c(CNC2CCN(C(=O)C3CC3)CC2)c(C(C)C)nn1C | -4.72 |
| Fc1ccc(-c2nnc(CN3CCn4c(nnc4C4CC4)C3)o2)cc1 | 0.577 |
| COc1ccccc1OCC(=O)NS(=O)(=O)c1ccc(Br)s1 | -8.72 |
| Cn1ccnc1N1CCN(C(=O)Cc2ccc(F)cc2)CC1 | 4.73 |
| CCN(C)C1COC2(CCN(C(=O)c3cccc(Cl)c3)CC2)C1 (configuration not stated) | -5.66 |
| CO[C@H]1CCN(C(=O)c2ccsc2)[C@@H]2CN(CC3CC3)C[C@H]12 | 1.64 |
| CN(C)CCN1CCC2(CCN(C(=O)c3cccc(F)c3)CC2)C1=O | -6.19 |
| CS(=O)(=O)N1C[C@@H]2C[C@H](C(=O)N3CCOCC3)[C@H](C1)O2 | -2.92 |
| CSc1ncccc1C(=O)N1C[C@@H]2CC[C@H]1CN(c1cnccn1)C2 | -2.72 |
| Cc1nonc1CC(=O)N1C[C@H]2CC[C@@H](C1)N(Cc1ccccc1)C2=O | -11.6 |
| Cc1ccc(-n2cc3[nH]c(=O)n(C(C)C)n3c2=O)cc1 | -8.9 |
